Data from ChEMBL document CHEMBL4715718, “Methyl Protodioscin, a Steroidal Saponin, Inhibits Neointima Formation in Vitro and in Vivo” (J Nat Prod, 2016).
pIC50: −log10 of the molar value. Calls of active or inactive are those of the source. The calls are words filed in the database; no cut-off is given here.

Tests used:
[1] = Antiproliferative activity against rat A7r5 cells assessed as reduction in cell viability after 24 hrs by MTT assay; settings: A7R5, 24 h
[2] = tested on: A7R5; test: Induction of cell cycle arrest in rat A7r5 cells assessed as accumulation of cells at G0/G1 phase at 3 to 9 uM after 18 hrs by PI/RNase A staining based flow cytometric analysis; format: functional; settings: dose 3-9 µM
[3] = tested on: A7R5; test: Induction of apoptosis in rat A7r5 cells assessed as effect on Bax protein expression at 3 to 9 uM after 24 hrs by Western blot analysis; format: functional, cell-based; settings: dose 3-9 µM
Method in brief: (§1)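 Bax and Bcl-2 in A7r5 cells are immunoblotted after treatment (3, 6 and 9 μM, 24 h) in culture medium. Lysis in SDS/DTT/Tris buffer pH 6.8 at 95 °C, then SDS-PAGE and PVDF. Bands are given relative to the 10% FBS control, and the Bax/Bcl-2 ratio is computed. Triplicate; one-way ANOVA.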

[4] = tested on: A7R5; test: Induction of apoptosis in rat A7r5 cells assessed as effect on Bcl2 protein expression at 3 to 9 uM after 24 hrs by Western blot analysis; format: functional, cell-based; settings: dose 3-9 µM; method in brief: as §1
[5] = tested on: A7R5; test: Induction of apoptosis in rat A7r5 cells assessed as effect on Bax/Bcl2 expression ratio at 3 to 9 uM measured after 24 hrs by Western blot analysis; format: functional, cell-based; settings: dose 3-9 µM; method in brief: as §1
[6] = tested on: A7R5; test: Induction of apoptosis in rat A7r5 cells assessed as change in sub-G1 phase at 3 to 9 uM after 24 hrs by PI/RNase A staining based flow cytometric analysis; format: functional, cell-based; settings: dose 3-9 µM
Method in brief: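 A7r5 cells were plated at 1.0 × 10^5 per 10 cm dish and exposed to graded concentrations in DMEM with 10% FBS. They were trypsinized, fixed in ice-cold 70% ethanol overnight at −20 °C, then stained with PI/Triton X-100/RNase A at 37 °C for at least 30 min in the dark. Sub-G1, G0/G1, S and G2/M fractions were read by FACScan. Control: 10% FBS; n = 3.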

[7] = tested on: Rattus norvegicus; test: Inhibition of neointima formation index of injured vessel in rat model of balloon injury induced neointimal hyperplasia at 3 to 6 uM administered as extravascular treatment and measured after 2 weeks by hematoxylin and eosin Y staining based histopathological analysis; format: functional; settings: dose 3-6 µM
Method in brief: (§2)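 Male rats (3–4 months, 300–350 g) were randomized into four groups: sham, balloon injury + PBS, and balloon injury + 3 μM or 6 μM compound. PBS or compound was given extravascularly in ice-cold 30% (w/v) pluronic F-127 gel. Arterial sections 5–10 μm thick (6 per block) were stained with hematoxylin and eosin Y. Intima, media and lumen areas and the intima/media ratio were measured by image analysis.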

[8] = tested on: Rattus norvegicus; test: Reduction in ADAM15 protein expression in VSMCs and injured arteries in rat model of balloon injury induced neointimal hyperplasia at 3 to 6 uM administered as extravascular treatment and measured after 2 weeks by Western blot analysis; format: functional; settings: dose 3-6 µM
[9] = target: T1, Disintegrin and metalloproteinase domain-containing protein 15 (Rattus norvegicus) (UniProt Q9QYV0); test: Inhibition of ADAM15-mediated FAK phosphorylation in rat A7r5 cells at 3 to 9 uM after 24 hrs by western blot analysis; format: cell-based; settings: dose 3-9 µM
T1 sequence (whole entry): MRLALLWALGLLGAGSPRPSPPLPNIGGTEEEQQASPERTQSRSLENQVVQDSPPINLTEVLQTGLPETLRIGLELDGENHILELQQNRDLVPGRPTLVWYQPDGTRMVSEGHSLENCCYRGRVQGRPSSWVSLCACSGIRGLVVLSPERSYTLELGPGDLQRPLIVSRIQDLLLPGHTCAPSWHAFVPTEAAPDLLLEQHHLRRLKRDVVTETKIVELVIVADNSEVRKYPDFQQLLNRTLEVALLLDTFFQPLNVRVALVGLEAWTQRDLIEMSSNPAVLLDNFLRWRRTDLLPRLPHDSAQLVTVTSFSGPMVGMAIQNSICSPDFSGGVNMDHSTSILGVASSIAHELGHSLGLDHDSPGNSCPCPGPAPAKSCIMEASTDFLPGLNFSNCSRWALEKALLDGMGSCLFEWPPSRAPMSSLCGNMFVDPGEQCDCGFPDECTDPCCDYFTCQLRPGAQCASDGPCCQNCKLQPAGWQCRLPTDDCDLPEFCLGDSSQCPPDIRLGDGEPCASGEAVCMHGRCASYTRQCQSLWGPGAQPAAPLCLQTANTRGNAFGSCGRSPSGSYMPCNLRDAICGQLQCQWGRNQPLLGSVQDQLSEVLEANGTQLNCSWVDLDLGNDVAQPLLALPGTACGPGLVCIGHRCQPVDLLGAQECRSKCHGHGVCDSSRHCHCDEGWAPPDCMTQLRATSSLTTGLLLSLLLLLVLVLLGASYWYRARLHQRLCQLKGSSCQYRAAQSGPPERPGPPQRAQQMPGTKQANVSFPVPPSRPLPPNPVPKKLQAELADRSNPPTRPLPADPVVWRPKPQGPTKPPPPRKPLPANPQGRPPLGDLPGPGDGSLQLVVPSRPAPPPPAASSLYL
Method in brief: (§3)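 A7r5 rat aortic smooth muscle cells (DMEM, 10% FBS, 37 °C, 5% CO2) treated with 3, 6 or 9 μM in culture medium for 24 h. Lysed in 2% SDS/50 mM DTT/62.5 mM Tris-HCl pH 6.8 at 95 °C for 5 min. SDS-PAGE, PVDF transfer, 5% milk block, HRP secondary. Band expressed as % of control; mean ± SD, n = 3, one-way ANOVA.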

[10] = tested on: A7R5; test: Down regulation of ERK2 expression in rat A7r5 cells at 3 to 9 uM after 24 hrs by Western blot analysis; format: functional, cell-based; settings: dose 3-9 µM; method in brief: as §3
[11] = tested on: A7R5; test: Down regulation of AKT expression in rat A7r5 cells at 3 to 9 uM after 24 hrs by Western blot analysis; format: functional, cell-based; settings: dose 3-9 µM; method in brief: as §3
[12] = tested on: A7R5; test: Down regulation of ADAM15 protein translational level in rat A7r5 cells at 9 uM after 24 hrs by Western blot analysis; format: functional, cell-based; method in brief: as §3
[13] = tested on: A7R5; test: Down regulation of FAK expression in rat A7r5 cells at 3 to 9 uM after 24 hrs by Western blot analysis; format: functional, cell-based; settings: dose 3-9 µM; method in brief: as §3
[14] = tested on: A7R5; test: Down regulation of PI3K expression in rat A7r5 cells at 3 to 9 uM after 24 hrs by Western blot analysis; format: functional, cell-based; settings: dose 3-9 µM; method in brief: as §3
[15] = tested on: A7R5; test: Down regulation of ERK1 expression in rat A7r5 cells at 3 to 9 uM after 24 hrs by Western blot analysis; format: functional, cell-based; settings: dose 3-9 µM; method in brief: as §3
[16] = tested on: A7R5; test: Inhibition of cell migration in rat A7r5 cells at 6 to 9 uM after 16 hrs by crystal violet staining based transwell assay; format: functional; settings: dose 6-9 µM
Method in brief: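 Transwell, 8 μm pore: 1.2 × 10^4 A7r5 cells in the upper chamber attach for 2 h. The upper chamber then receives serum-free medium with compound, and the lower chamber 10% FBS medium with compound, for 16 h at 37 °C. Cells are fixed in formaldehyde, stained with crystal violet and counted in five random fields. Migration is given as % of control cell number.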

[17] = tested on: A7R5; test: Inhibition of cell migration in rat A7r5 cells at 9 uM after 18 hrs by scratch wound healing assay; format: functional, cell-based
[18] = tested on: A7R5; test: Down regulation of MMP-2 expression in rat A7r5 cells at 3 to 9 uM after 24 hrs by Western blot analysis; format: functional, cell-based; settings: dose 3-9 µM; method in brief: as §3
[19] = tested on: A7R5; test: Down regulation of MMP-9 expression in rat A7r5 cells at 3 to 9 uM after 24 hrs by Western blot analysis; format: functional, cell-based; settings: dose 3-9 µM; method in brief: as §3
[20] = target: T1, Disintegrin and metalloproteinase domain-containing protein 15 (Rattus norvegicus); test: Inhibition of ADAM15-mediated MMP-9 activity in rat A7r5 cells at 6 uM after 24 hrs by gelatin zymography; format: cell-based
Method in brief: (§4)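 Conditioned medium came from A7r5 cells (1.0 × 10^5 per 10 cm dish) held 24 h with the compound in DMEM/10% FBS. It ran under nonreducing conditions on 10% SDS-PAGE with 0.1% gelatin. Gels were washed in 2.5% Triton X-100 for 1 h, developed at 37 °C in pH 8.0 Tris/10 mM CaCl2 buffer, then Coomassie stained and destained. Clear bands were quantified as % of control; n = 3.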

[21] = target: T1, Disintegrin and metalloproteinase domain-containing protein 15 (Rattus norvegicus); test: Inhibition of ADAM15-mediated MMP-9 activity in rat A7r5 cells at 9 uM after 24 hrs by gelatin zymography; format: cell-based; method in brief: as §4
[22] = target: T1, Disintegrin and metalloproteinase domain-containing protein 15 (Rattus norvegicus); test: Inhibition of ADAM15-mediated PI3K phosphorylation in rat A7r5 cells at 3 to 9 uM after 24 hrs by western blot analysis; format: cell-based; settings: dose 3-9 µM; method in brief: as §3
[23] = target: T1, Disintegrin and metalloproteinase domain-containing protein 15 (Rattus norvegicus); test: Inhibition of ADAM15-mediated AKT phosphorylation in rat A7r5 cells at 3 to 9 uM after 24 hrs by western blot analysis; format: cell-based; settings: dose 3-9 µM; method in brief: as §3
[24] = target: T1, Disintegrin and metalloproteinase domain-containing protein 15 (Rattus norvegicus); test: Inhibition of ADAM15-mediated ERK phosphorylation in rat A7r5 cells at 3 to 9 uM after 24 hrs by western blot analysis; format: cell-based; settings: dose 3-9 µM; method in brief: as §3
[25] = Inhibition of neointima formation of injured vessel in rat model of balloon injury induced neointimal hyperplasia assessed as area of intima at 3 uM administered as extravascular treatment and measured after 2 weeks by hematoxylin and eosin Y staining based histopathological analysis (reference value: 3346.4 +/-556.7 um2); format: functional; method in brief: as §2
[26] = Inhibition of neointima formation of injured vessel in rat model of balloon injury induced neointimal hyperplasia assessed as area of media at 3 uM administered as extravascular treatment and measured after 2 weeks by hematoxylin and eosin Y staining based histopathological analysis (reference value: 1462.7 +/-393.9 um2); format: functional; method in brief: as §2
[27] = Inhibition of neointima formation of injured vessel in rat model of balloon injury induced neointimal hyperplasia assessed as area of lumen at 3 uM administered as extravascular treatment and measured after 2 weeks by hematoxylin and eosin Y staining based histopathological analysis (reference value: 6809.1 +/-820.8 um2); format: functional; method in brief: as §2
[28] = Inhibition of neointima formation of injured vessel in rat model of balloon injury induced neointimal hyperplasia assessed as ratio of area of intima-to-media at 3 uM administered as extravascular treatment and measured after 2 weeks by hematoxylin and eosin Y staining based histopathological analysis (reference value: 1.98 +/-0.36); format: functional; method in brief: as §2
[29] = Inhibition of neointima formation of injured vessel in rat model of balloon injury induced neointimal hyperplasia assessed as area of intima at 6 uM administered as extravascular treatment and measured after 2 weeks by hematoxylin and eosin Y staining based histopathological analysis (reference value: 3346.4 +/-556.7 um2); format: functional; method in brief: as §2
[30] = Inhibition of neointima formation of injured vessel in rat model of balloon injury induced neointimal hyperplasia assessed as area of media at 6 uM administered as extravascular treatment and measured after 2 weeks by hematoxylin and eosin Y staining based histopathological analysis (reference value: 1462.7 +/-393.9 um2); format: functional; method in brief: as §2
[31] = Inhibition of neointima formation of injured vessel in rat model of balloon injury induced neointimal hyperplasia assessed as area of lumen at 6 uM administered as extravascular treatment and measured after 2 weeks by hematoxylin and eosin Y staining based histopathological analysis (reference value: 6809.1 +/-820.8 um2); format: functional; method in brief: as §2
[32] = Inhibition of neointima formation of injured vessel in rat model of balloon injury induced neointimal hyperplasia assessed as ratio of area of intima-to-media at 6 uM administered as extravascular treatment and measured after 2 weeks by hematoxylin and eosin Y staining based histopathological analysis (reference value: 1.98 +/-0.36); format: functional; method in brief: as §2

## CO[C@]1(CC[C@@H](C)CO[C@@H]2O[C@H](CO)[C@@H](O)[C@H](O)[C@H]2O)O[C@H]2C[C@H]3[C@@H]4CC=C5C[C@@H](O[C@@H]6O[C@H](CO)[C@@H](O[C@@H]7O[C@@H](C)[C@H](O)[C@@H](O)[C@H]7O)[C@H](O)[C@H]6O[C@@H]6O[C@@H](C)[C@H](O)[C@@H](O)[C@H]6O)CC[C@]5(C)[C@H]4CC[C@]3(C)[C@H]2[C@@H]1C [METHYLPROTODIOSCIN]
[1]
  pIC50: 5.05
[2]
  Activity: Active
[3]
  Activity: inactive
[4]
  Activity: inactive
[5]
  Activity: inactive
[6]
  Activity: inactive
[7]
  inhibition: Active
[8]
  inhibition: Active
[9]
  inhibition: Active
[10]
  inhibition: Active
[11]
  inhibition: Active
[12]
  inhibition: Active
[13]
  inhibition: Active
[14]
  inhibition: Active
[15]
  inhibition: Active
[16]
  inhibition: Active
[17]
  inhibition: Active
[18]
  inhibition: Active
[19]
  inhibition: Active
[20]
  inhibition: Active
[21]
  inhibition: Active
[22]
  inhibition: Active
[23]
  inhibition: Active
[24]
  inhibition: Active
[25]
  Activity: 1828.4 um2
[26]
  Activity: 1902 um2
[27]
  Activity: 4730.4 um2
[28]
  Ratio: 0.92
[29]
  Activity: 912.4 um2
[30]
  Activity: 1164.2 um2
[31]
  Activity: 3076.6 um2
[32]
  Ratio: 0.34
